Published values pooled from the literature.
Compare with care: the assays were run in different laboratories.
Observed: cell growth or viability

Compound | cell line | test | conditions | endpoint | value
COc1ccc(-c2ccc(-c3ccc(C(=N)N)nc3)s2)cc1 | SN12C | – | – | GI50 | 1830 nM
COc1cc(Nc2nccc(-c3cnn4nc(OC)ccc34)n2)cc(C(F)(F)F)c1 | P31-FUJ | ATP luminescence | – | IC50 | 1100 nM
COc1cc(-c2ccc(-c3ccc(C(=N)N)nc3)s2)cc(OC)c1OC | UO-31 | – | – | GI50 | 1880 nM
CCc1n(Cc2ccc3ccccc3n2)cc[n+]1Cc1ccc2ccccc2n1 | HOP-92 | SRB | – | TGI | 521 nM
S=C([S][Au-][P+](CCCCCC[P+]([Au-][S]C(=S)n1cccn1)(c1ccccc1)c1ccccc1)(c1ccccc1)c1ccccc1)n1cccn1 | UO-31 | – | – | GI50 | 933 nM
Cc1n(Cc2ccc3ccccc3n2)cc[n+]1Cc1ccc2ccccc2c1 | HOP-62 | SRB | – | TGI | 6660 nM
CC1(C)CCC(CN2CCN(c3ccc(C(=O)NS(=O)(=O)c4ccc(NCC5CCOCC5)c([N+](=O)[O-])c4)c(Oc4cnc5[nH]ccc5c4)c3)CC2)=C(c2ccc(Cl)cc2)C1 | MDCK | – | 24 h | EC50 | > 50000 nM
C[C@@H](Oc1cc(-c2cnn(C3CCNCC3)c2)cnc1N)c1c(Cl)ccc(F)c1Cl | M091 | resazurin | 48 h | GI50 | 10 nM
Nc1ncnc2c1ncn2[C@@H]1O[C@H](CO)[C@@H](O)[C@@H]1O | CAL-27 | – | 72 h | IC50 | > 20000 nM
c1ccc(-c2n(Cc3ccc4ccccc4c3)cc[n+]2Cc2ccc3ccccc3c2)cc1 | HOP-62 | SRB | – | TGI | 3230 nM
Cc1ccc2cncc(N3CCc4c(cc(Cn5ccnc5)cc4-c4cn(C)nc4C(F)(F)F)C3=O)c2c1 | K562 | ATP luminescence | 5 days | GI50 | 4900 nM
CC1(C)C(=O)NC2=C1C(=O)C(=O)c1ccccc12 | CAL-27 | – | 72 h | IC50 | 2880 nM
CCCc1n(Cc2ccc3ccccc3n2)cc[n+]1Cc1ccc2ccccc2c1 | HOP-92 | SRB | – | TGI | 1120 nM
COc1ccc(-c2ccc(-c3ccc(C(=N)N)nc3)s2)cc1Cl | UO-31 | – | – | GI50 | 1550 nM
CN(C)CCOc1ccc(-c2nc(-c3ccncc3)c(-c3ccc4c(c3)CC/C4=N\O)[nH]2)cc1 | 451Lu | ATP luminescence | 72 h | EC50 | 670 nM
